Several values for one entry are separate records, joined by “and”; a condition that tells them apart may be missing. Equal entries are not always repeated.
Legend:
Assay type in all cases: physicochemical
[1] = Antioxidant activity assessed as trolox equivalent of […] radical scavenging activity preincubated for 30 mins followed by […] addition measured after 90 mins by lipophilic-ORAC fluorescence assay; settings: 1.5 h
In short: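 Lipophilic ORAC adapted from the Madrona procedure. Trolox standards (200, 100, 50, 25, 12.5 μM) and sample dilutions were made in 7% (w/v) randomly methylated β-cyclodextrin in acetone/H2O (1:1), which also served as blank. Fluorescein and AAPH were prepared in 10 mM phosphate buffer, pH 7.4. AAPH was added after incubation. Read-out otherwise as H-ORAC; quadruplicate, mean ± SD.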

[2] = Antioxidant activity assessed as trolox equivalent of APPH radical scavenging activity preincubated for 30 mins followed by APPH addition measured after 90 mins by hydrophilic-ORAC fluorescence assay; settings: 1.5 h
In short: (§1)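 Hydrophilic TEAC (ABTS) or hydrophilic ORAC run by the previously reported method. Each sample was measured in quadruplicate; values are mean ± SD.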

[3] = Antioxidant activity assessed as trolox equivalent of ABTS radical scavenging activity after 10 mins by hydrophilic-TEAC fluorescence assay; in short: as §1
[4] = Antioxidant activity assessed as H2O2 scavenging activity after 15 mins
In short: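 H2O2 scavenging run by the previously reported method. Each sample was measured in triplicate; values are mean ± SD.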

[5] = Antioxidant activity assessed as trolox equivalent of ABTS radical scavenging activity after 10 mins by lipophilic-TEAC […] assay
In short: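 Lipophilic ABTS TEAC, a modification of the H-TEAC method. Trolox standards (1000, 500, 250, 125, 62.5 μM) and sample dilutions were prepared in 50% DMSO/H2O. Pure DMSO was added to give 10% final DMSO. Processing and measurement followed H-TEAC; quadruplicate, mean ± SD.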

[6] = Antioxidant activity assessed as trolox equivalent of ABTS radical scavenging activity measured for 1 to 6 mins by lipophilic-TEAC […] assay
In short: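 Lipophilic TEAC adapted from the hydrophilic ABTS method: Trolox standards (1000, 500, 250, 125, 62.5 μM) and sample dilutions made in 50% DMSO. Pure DMSO added to wells, giving 10% DMSO final. Otherwise processed, measured and handled as in H-TEAC. Quadruplicate analyses, mean ± SD.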

[7] = Antioxidant activity assessed as trolox equivalent of […] radical scavenging activity preincubated for 30 mins followed by […] addition measured every 1.14 mins for 120 mins by lipophilic-ORAC fluorescence assay; settings: 2 h
In short: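 Lipophilic ORAC (modified Madrona procedure): Trolox standards (200–12.5 μM) and samples diluted in 7% RMCD in acetone/water 1:1. Fluorescein and AAPH prepared in 10 mM phosphate buffer pH 7.4. Fluorescein mixed with standard, sample or RMCD blank, incubated as in H-ORAC, then AAPH added. Read-out and data handling as in H-ORAC. Quadruplicate, mean ± SD.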

Row | Activity [1] | Activity [2] [mmolequiv/mmol] | Activity [3] [mmolequiv/mmol] | EC50 [4] [µM] | Activity [5] [mmolequiv/mmol] | Compound | Activity [6] [mMequiv] | Activity [7] [umolequiv/umol]
1 | 15 mmolequiv/mmol | 13.73 | 5.58 | 2.8 | 5.29 | O=C1c2c(O)cc(O)c([C@@H]3C(=O)c4c(O)cc(O)cc4O[C@H]3c3ccc(O)c(O)c3)c2O[C@H](c2ccc(O)c(O)c2)[C@H]1O |  | 
2 | 14.56 mmolequiv/mmol | 7.54 | 3.5 | 8.5 | 4.95 | O=C1c2c(cc(O)c([C@@H]3C(=O)c4c(O)cc(O)cc4O[C@H]3c3ccc(O)c(O)c3)c2O)O[C@H](c2ccc(O)c(O)c2)[C@H]1O |  | 
3 | 4.87 mmolequiv/mmol | 2.44 | 0.4 | ≤ 53.4 | 1.04 | COc1cc(C(=O)c2c(O)cc3c(c2OC)C=CC(C)(C)O3)ccc1O |  | 
4 | 4.34 mmolequiv/mmol | 2.5 | 0.89 | ≤ 45.4 | 1.68 | COc1c(O)ccc2c1Oc1cc(O)c(CC=C(C)C)c(O)c1C(=O)O2 |  | 
5 | 6.96 mmolequiv/mmol | 4.38 | 1.48 | 17.5 | 2.92 | O=C1c2c(O)cc(O)c(-c3coc4cc(O)cc(O)c4c3=O)c2O[C@H](c2ccc(O)c(O)c2)[C@H]1O |  | 
6 | 3.81 mmolequiv/mmol | 1.06 | 0.89 | 19.7 | 2.96 | CC(C)=CCc1c(O)cc2oc3c(O)c(O)ccc3c(=O)c2c1O |  | 
7 | 2.95 mmolequiv/mmol | 2.43 | 0.4 | 80.2 | 1.33 | O=c1c2cc(O)ccc2oc2cccc(O)c12 |  | 
8 | 9.3 mmolequiv/mmol | 6.61 | 2.48 | 11.3 | 2.84 | O=C1c2c(O)cc(O)cc2O[C@H](c2ccc(O)c(O)c2)C1O (single isomer, unassigned) [(+)-TAXIFOLIN] |  | 
9 | 15.69 mmolequiv/mmol | 9.98 | 3.71 | 4.1 | 5.01 | Oc1cc(O)c2c(c1)O[C@H](c1ccc(O)c(O)c1)[C@H](O)C2 [(-)-EPICATECHIN] |  | 
10 | 0.73 mmolequiv/mmol | 0.62 | 1.16 | 24.2 | 1.09 | O=C1O[C@H]([C@@H](O)CO)C(O)=C1O [ASCORBIC ACID] | 1.05 | 
11 | 3.68 mmolequiv/mmol | 0.6 | 0.48 | 83.3 | 1.67 | CC(C)=CC[C@H]1C[C@@]23C[C@@H](CC=C(C)C)C(C)(C)[C@@](CC=C(C)C)(C(=O)C(C(=O)c4ccc(O)c(O)c4)=C2OC1(C)C)C3=O [CAMBOGIN] |  | 
12 | 3.44 mmolequiv/mmol | 1.28 | 0.81 | 15.7 | 1.92 | C=C(C)[C@@H](CC=C(C)C)C[C@@]12C[C@@H](CC=C(C)C)C(C)(C)[C@@](CC=C(C)C)(C(=O)C(C(=O)c3ccc(O)c(O)c3)=C1O)C2=O [GARCINOL] |  | 
13 | 2.74 mmolequiv/mmol | 1.16 | 0.84 | 26.3 | 2.06 | CC1(C)C=Cc2c(cc3oc4c(O)c(O)ccc4c(=O)c3c2O)O1 [JACAREUBIN] |  | 

Row | Compound | Activity [1] | Activity [2] [mmolequiv/mmol] | Activity [3] [mmolequiv/mmol] | EC50 [4] [µM] | Activity [5] [mmolequiv/mmol] | Activity [6] [mMequiv] | Activity [7] [umolequiv/umol]
14 | O=C1CC(c2ccc(O)cc2)Oc2cc(O)cc(O)c21 (racemic) | 7.35 mmolequiv/mmol | 6.2 | 1.98 | 8.6 | 2.94 | 1.14 | 
15 | Cc1cc(C(C)(C)C)c(O)c(C(C)(C)C)c1 [BUTYLATED HYDROXYTOLUENE] | 0.2 mmolequiv/mmol and 0.12 umolequiv/umol |  |  |  | 0.76 | 0.27 | 
16 | O=c1c(O)c(-c2ccc(O)c(O)c2)oc2cc(O)cc(O)c12 [QUERCETIN] | 11.94 mmolequiv/mmol | 9.36 | 4.85 | 6.1 | 4.84 | 3.1 | 10.4

Source: ChEMBL document CHEMBL3421535, “Antioxidative compounds from Garcinia buchananii stem bark” (J Nat Prod, 2015)
